From ChEMBL document CHEMBL3758134, “Avertoxins A-D, Prenyl Asteltoxin Derivatives from Aspergillus versicolor Y10, an Endophytic Fungus of Huperzia serrata” (J Nat Prod, 2015)

Experiments:
MDA-MB-231 = experiment: Antiproliferative activity against human MDA-MB-231 cells assessed as cell viability after 72 hrs by SRB assay; type: functional, cell-based; conditions: MDA-MB-231, 72 h
Summary of the method: (§1)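 Cells grown in DMEM with 10% FBS and exposed to compound for 72 h. Viability read by sulforhodamine B (SRB) staining.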

HeLa = experiment: Antiproliferative activity against human HeLa cells assessed as cell viability after 72 hrs by SRB assay; type: functional, cell-based; summary of the method: as §1
[1] = Antiproliferative activity against human HCT116 cells assessed as cell viability after 72 hrs by SRB assay; type: functional, cell-based; conditions: HCT-116, 72 h; summary of the method: as §1
Acetylcholinesterase = Acetylcholinesterase (Homo sapiens, UniProt P22303); experiment: Inhibition of human acetylcholinesterase after 30 mins by microplate reader-based Ellman's method
Sequence of Acetylcholinesterase (P22303 whole entry): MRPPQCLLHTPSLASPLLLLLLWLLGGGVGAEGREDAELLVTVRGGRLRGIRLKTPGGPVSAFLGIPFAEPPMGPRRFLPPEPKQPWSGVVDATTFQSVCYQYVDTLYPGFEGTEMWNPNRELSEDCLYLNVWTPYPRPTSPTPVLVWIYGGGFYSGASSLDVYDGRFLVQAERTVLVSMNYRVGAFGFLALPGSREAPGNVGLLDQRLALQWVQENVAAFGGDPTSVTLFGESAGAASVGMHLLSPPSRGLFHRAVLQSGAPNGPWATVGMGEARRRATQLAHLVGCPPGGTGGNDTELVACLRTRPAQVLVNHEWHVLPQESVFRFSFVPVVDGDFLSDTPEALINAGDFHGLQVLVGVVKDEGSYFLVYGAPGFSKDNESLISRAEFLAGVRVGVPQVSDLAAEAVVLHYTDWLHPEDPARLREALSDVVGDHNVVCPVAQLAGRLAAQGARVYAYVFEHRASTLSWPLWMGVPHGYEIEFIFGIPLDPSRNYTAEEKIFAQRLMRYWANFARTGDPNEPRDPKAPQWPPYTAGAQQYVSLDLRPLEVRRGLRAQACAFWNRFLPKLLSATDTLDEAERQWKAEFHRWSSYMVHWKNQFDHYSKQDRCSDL

Work on `CC[C@H]1O[C@@H]2O[C@H](/C=C/C=C/C=C/c3oc(=O)c4c(c3C)O[C@H](C)C4(C)C)[C@H](O)[C@]2(C)[C@@]1(C)O` yielded an IC50 (MDA-MB-231) of over 50 µM, an IC50 (HeLa) of 48 µM and an IC50 [1] of 50 µM.

In the case of `CC[C@H]1O[C@@H]2O[C@H](/C=C/C=C/C=C/c3oc(=O)cc(OC)c3C)[C@H](O)[C@]2(C)[C@@]1(C)O`, the IC50 (MDA-MB-231) is reported as over 50 µM, the IC50 (HeLa) is reported as over 50 µM and the IC50 [1] is reported as over 50 µM.

`CC[C@H]1O[C@@H]2O[C@H](/C=C/C=C/C=C/c3oc(=O)cc(OCC=C(C)C)c3C)[C@H](O)[C@]2(C)[C@@]1(C)O` gave an IC50 (MDA-MB-231) of 37 µM, an IC50 (HeLa) of 48 µM and an IC50 [1] of 44 µM.

Compound `COC(=O)/C(C)=C/COc1cc(=O)oc(/C=C/C=C/C=C/[C@H]2O[C@H]3O[C@H](C)[C@](C)(O)[C@@]3(C)[C@H]2O)c1C` has an IC50 (MDA-MB-231) of 28 µM, an IC50 (HeLa) of 11 µM and an IC50 [1] of 21 µM.

For `COc1cc([C@@H]2c3cc4c(cc3[C@@H](O[C@@H]3O[C@@H]5CO[C@@H](C)O[C@H]5[C@H](O)[C@H]3O)[C@H]3COC(=O)[C@H]23)OCO4)cc(OC)c1O` [ETOPOSIDE], the IC50 (MDA-MB-231) was 4.2 µM, the IC50 (HeLa) was 3.2 µM and the IC50 [1] was 26.1 µM.

With `CC[C@H]1O[C@@H]2O[C@H](/C=C/C=C/C=C/c3oc(=O)cc(OC/C=C(\C)C(=O)OC)c3C)[C@H](O)[C@]2(C)[C@@]1(C)O` the IC50 (MDA-MB-231) was 35 µM, the IC50 (HeLa) was over 50 µM and the IC50 [1] was 9 µM. It also gave an IC50 (Acetylcholinesterase) of 14.9 µM.
